The structures appear in SMILES notation.

Minimal effective dose data for 24 compounds are collected here from ChEMBL document CHEMBL3400141, “Substituted piperazines as nootropic agents: 2- or 3-phenyl derivatives structurally related to the cognition-enhancer DM235” (Bioorg Med Chem Lett, 2015).

The subject of this assay is Mus musculus. The assay is described as follows: Cognition enhancing activity in sc dosed mouse assessed as reversal of scopolamine-induced amnesia measured up to 24 hrs treated 20 mins before training session by passive-avoidance test. The format is functional. As to conditions: read-out: MED. In short, it runs like this: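 Mouse passive-avoidance test (Jarvik and Kopp, slightly modified). Compounds in DMSO/saline (1:10), given s.c. 20 min before training, tested in a 1:10 dose-dilution sequence. Amnesia induced by scopolamine 1.5 mg/kg i.p. immediately after punishment. Mean of 8–16 mice per group; activity reported as minimal effective dose (MED, mg/kg).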
On to `O=C(c1ccccc1)N1CCNCC1`, for which the minimal effective dose was 0.1 mg/kg. For `CC(=O)N1CCN(S(=O)(=O)c2ccc(F)cc2)C(C)C1` (centres undefined) the value was 0.1 mg/kg; for `CC(=O)N1CCN(S(=O)(=O)c2ccc(F)cc2)CC1C` (centres undefined), 1 mg/kg; for `CCC(=O)N1CCN(C(=O)c2ccccc2)C(C)C1` (centres undefined), 0.1 mg/kg. Regarding `CCC(=O)N1CCN(C(=O)c2ccccc2)CC1C` (centres undefined), the minimal effective dose was more than 10 mg/kg. With `CC(=O)N1CCN(S(=O)(=O)c2ccc(F)cc2)CC1`, the minimal effective dose came to 0.01 mg/kg.

In the case of `CCC(=O)N1CCNC(c2ccccc2)C1` (centres undefined), the minimal effective dose is more than 10 mg/kg.

In the case of `CC(=O)N1CCNC(c2ccccc2)C1` (centres undefined), the minimal effective dose is more than 10 mg/kg.

Turning to `O=S(=O)(c1ccc(F)cc1)N1CCNC(c2ccccc2)C1` (centres undefined), the minimal effective dose was more than 10 mg/kg. Under `CCC(=O)N1CCN(C(=O)c2ccccc2)C[C@@H]1c1ccccc1` stands 1 mg/kg.

Regarding `CCC(=O)N1CCN(C(=O)c2ccccc2)C[C@H]1c1ccccc1`, the minimal effective dose came out at 0.1 mg/kg. Consider `CCC(=O)N1CCN(C(=O)c2ccccc2)C(c2ccccc2)C1` (centres undefined), for which the minimal effective dose came to 1 mg/kg. For `CC(=O)N1CCN(S(=O)(=O)c2ccc(F)cc2)C(c2ccccc2)C1` (centres undefined) the value was 10 mg/kg; for `CC(=O)N1CCN(S(=O)(=O)c2ccc(F)cc2)CC1c1ccccc1` (centres undefined), more than 10 mg/kg. For `CCC(=O)N1CCN(C(=O)c2ccccc2)CC1Cc1ccccc1` (centres undefined) the value was 1 mg/kg; for `CCC(=O)N1CCN(C(=O)c2ccccc2)C(Cc2ccccc2)C1` (centres undefined), 1 mg/kg; for `CCC(=O)N1CCNCC1`, 0.1 mg/kg. Under `CCC(=O)N1CCN2C(=O)c3ccccc3C2C1` (centres undefined) stands more than 10 mg/kg. For `O=C1c2ccccc2C2CN(S(=O)(=O)c3ccc(F)cc3)CCN12` (centres undefined), the minimal effective dose was determined as 0.1 mg/kg.

As for `O=C(c1ccccc1)N1CCNC(c2ccccc2)C1` (racemic), the minimal effective dose was more than 10 mg/kg.

`CCC(=O)N1CCN(C(=O)c2ccccc2)CC1c1ccccc1` (racemic): the minimal effective dose was found to be 0.1 mg/kg. In the case of `NC(=O)CN1CCCC1=O` [PIRACETAM], the minimal effective dose amounted to 30 mg/kg. Under `CCC(=O)N1CCN(C(=O)c2ccccc2)CC1` [SUNIFIRAM] stands 0.001 mg/kg. Under `O=C1CCC2CN(S(=O)(=O)c3ccc(F)cc3)CCN12` (centres undefined) [UNIFIRAM] stands 0.001 mg/kg.
